Activity calls are given as the source filed them. No cut-off for these calls is given here.
Experiments:
[1] = tested on: Rattus norvegicus; assay: (§1) Cardioprotective activity against ischemia/reperfusion-induced myocardial injury and high diet fed obese Wistar rat model assessed as decrease in LDH activity in coronary effluents at 20 mg/kg/day, ip administered for 4 weeks followed by excised heart exposed to global ischemia for 30 mins and reperfusion for 120 mins and measured during first 20 mins of reperfusion by spectrophotometric analysis; format: functional, organism-based
How it was run: (§2)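 HFD or SD rats, dosed 20 mg/kg/day i.p. for the final 28 days, anaesthetised with ethyl carbamate (2 g/kg i.p.). Hearts Langendorff-perfused with Krebs–Henseleit buffer (pH 7.4, 37 °C, 12 ml/min); 40 min stabilization, 30 min global no-flow ischemia, 120 min reperfusion. Coronary effluent collected on ice before ischemia and at 10, 20, 30 min reperfusion; LDH activity by McQueen method. n=6–7.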

[2] = tested on: Rattus norvegicus; assay: Antiinflammatory activity against high fat diet fed-induced metaflammation Wistar rat model assessed as reduction in HFD-induced metabolic alterations by measuring reduction in triglyceride level in plasma at 20 mg/kg/day, ip administered for 4 weeks; format: functional, organism-based
How it was run: (§3)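 Rats fed HFD or SD for 12 weeks, dosed 20 mg/kg/day i.p. in saline/2% DMSO/5% Cremophor-EL during the final 28 days. Serum obtained after sacrifice by centrifuging blood at 2000 x g, 10 min, 4 °C. Glucose read by glucometer; total, HDL and LDL cholesterol and triglycerides measured with commercial kits. n=6–7 per group.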

[3] = n-Octanol/water distribution coefficient, log D of the compound at pH 7.4 measured after 4 hrs by shake flask method; format: physicochemical
How it was run: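 Shake-flask at room temperature between n-octanol and 50 mM phosphate buffer pH 7.4, ionic strength 0.15 M KCl. Phases were pre-saturated by 4 h shaking. Compound at about 0.1 mg/ml in buffer, shaken about 20 min with n-octanol, then centrifuged at 10000 rpm for 10 min.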

[4] = Effect on glyco-metabolic profile in standard diet fed Wistar rat assessed as effect on total cholesterol level in plasma at 20 mg/kg/day, ip administered for 4 weeks; format: toxicity, organism-based; details: in vivo, 672 h; how it was run: as §3
[5] = tested on: Rattus norvegicus; assay: Inhibition of ischemia/reperfusion-induced NLRP3 inflammasome activation in ischemia/reperfusion-induced myocardial injury and high fat diet fed obese Wistar rat model assessed as decrease in NLRP3 protein expression at 20 mg/kg/day, ip administered for 4 weeks followed by excised heart exposed to global ischemia for 30 mins and reperfusion for 120 mins by immunoblot analysis; format: functional, organism-based
How it was run: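 Left ventricles from Langendorff hearts (30 min global ischemia/120 min reperfusion) of HFD or SD rats dosed 20 mg/kg/day i.p. for the final 28 days. Tissue homogenized in RIPA buffer with protease/phosphatase inhibitors. 50 μg protein run on 8% SDS-PAGE and immunoblotted for NLRP3 (1:500), normalized to β-actin by densitometry; n=4 per group.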

[6] = Effect on glyco-metabolic profile in standard diet fed Wistar rat assessed as effect on HDL cholesterol level in plasma at 20 mg/kg/day, ip administered for 4 weeks; format: toxicity, organism-based; details: in vivo, 672 h; how it was run: as §3
[7] = tested on: Rattus norvegicus; assay: as §1, with “standard” for “high”, “fed” for “fed obese”; format: functional, organism-based; how it was run: as §2
[8] = tested on: Rattus norvegicus; assay: Antiinflammatory activity against high fat diet fed-induced metaflammation Wistar rat model assessed as reduction in HFD-induced metabolic alterations by measuring reduction in total cholesterol level in plasma at 20 mg/kg/day, ip administered for 4 weeks; format: functional, organism-based; how it was run: as §3
[9] = target: NACHT, LRR and PYD domains-containing protein 3 (Homo sapiens, UniProt Q96P20); assay: Inhibition of NLRP3 inflammasome activation in PMA-differentiated human THP-1 cells assessed as inhibition of LPS/ATP-induced IL-1 beta release pretreated for 4 hrs with LPS followed by incubation with compound for 1 hr and later treated with ATP for 1.5 hrs by ELISA; format: cell-based
[10] = tested on: Rattus norvegicus; assay: Cardioprotective activity against high fat diet fed-induced metaflammation Wistar rat model assessed as reduction in myocardial damage by measuring reduction in plasma LDH level at 20 mg/kg/day, ip administered for 4 weeks; format: functional, organism-based
[11] = Stability of the compound in saline solution containing 2% DMSO and 5% Cremophor-EL measured at 25 degC for more than 7 days by RP-HPLC analysis; format: physicochemical; details: buffer, 168 h; time 7 day
How it was run: (§4)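 A 2 mg/mL solution in saline with 2% DMSO and 5% Cremophor-EL was kept at 4 °C or 25 °C for 7 days and analysed daily by RP-HPLC at 226/254 nm.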

[12] = tested on: Rattus norvegicus; assay: Cardioprotective activity against high fat diet fed-induced metaflammation Wistar rat model assessed as reduction in myocardial damage by measuring reduction in plasma BNP level at 20 mg/kg/day, ip administered for 4 weeks by ELISA; format: functional, organism-based
How it was run: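 Male Wistar rats on HFD or SD for 12 weeks received 20 mg/kg/day i.p. (saline, 2% DMSO, 5% Cremophor-EL) or vehicle for the last 28 days. Circulating IL-1β, TNF-α, BNP and Gal-3 quantified by ELISA in blood collected after sacrifice. n=6–7 per group.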

[13] = Stability of the compound in saline solution containing 2% DMSO and 5% Cremophor-EL measured at 4 degC for more than 7 days by RP-HPLC analysis; format: physicochemical; details: buffer, 168 h; time 7 day; how it was run: as §4
[14] = tested on: Rattus norvegicus; assay: (§5) Inhibition of ischemia/reperfusion-induced inflammation in ischemia/reperfusion-induced myocardial injury and standard diet fed Wistar rat model assessed as decrease in cardiac IL-1 beta level at 20 mg/kg/day, ip administered for 4 weeks followed by excised heart exposed to global ischemia for 30 mins and reperfusion for 120 mins by ELISA; format: functional, organism-based
How it was run: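 Male Wistar rats on standard or 60% kcal fat diet for 12 weeks; last 28 days i.p. 20 mg/kg/day in saline with 2% DMSO and 5% Cremophor-EL, or vehicle. Hearts perfused by Langendorff with KH buffer at 12 ml/min, 37°C, then 40 min stabilization, 30 min global no-flow ischemia and 120 min reperfusion. Cytokines measured in LV tissue; n=6–7 per group.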

[15] = tested on: Rattus norvegicus; assay: (§6) Cardioprotective activity against myocardial ischemia/reperfusion injury-induced contractile impairment and high fat diet fed obese Wistar rat model assessed as developed LVP recovery at 20 mg/kg/day, ip administered for 4 weeks followed by excised heart exposed to global ischemia for 30 mins and reperfusion for 120 mins and measured at the end of reperfusion (reference value: 32 +/-4 mmHg); format: functional
[16] = tested on: Rattus norvegicus; assay: Antiinflammatory activity against high fat diet fed-induced metaflammation Wistar rat model assessed as reduction in HFD-induced anthropometric alterations by measuring reduction in retroperitoneal fat deposition at 20 mg/kg/day, ip administered for 4 weeks; format: functional, organism-based
How it was run: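 Male Wistar rats on high-fat diet (60% kcal fat) or standard diet for 12 weeks; 20 mg/kg/day i.p. or vehicle (saline, 2% DMSO, 5% Cremophor-EL) over the last 28 days. Body weight recorded weekly. After sacrifice, abdominal, epididymal, retroperitoneal and perirenal fat, liver and heart excised and weighed. Cardiac somatic index = heart weight/body weight ×100. n=6–7 per group.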

[17] = tested on: Rattus norvegicus; assay: as §6, with “standard” for “high fat”, “fed” for “fed obese”, “left ventricular end diastolic pressure” for “developed LVP recovery”, “21 +/-2” for “32 +/-4”; format: functional
[18] = tested on: Rattus norvegicus; assay: as §5, with “oxidative stress” for “inflammation”, “increase” for “decrease”, “SOD activity” for “IL-1 beta level”, “mins” for “mins by ELISA”; format: functional, organism-based
How it was run: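 Same rat diet, dosing and ischemia/reperfusion protocol. LV homogenized in 50 mM Tris-HCl pH 8.2 with 1 mM DTPA and centrifuged at 20,000 x g for 20 min. Supernatant mixed with 0.2 mM pyrogallol, autoxidation followed at 420 nm for 3 min. Activity given as % pyrogallol autoxidation relative to sham; 1 U inhibits the rate by 50%.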

[19] = tested on: Rattus norvegicus; assay: as §1, with “and standard” for “and high”, “fed” for “fed obese”, “first 30” for “first 20”; format: functional, organism-based; how it was run: as §2

NACHT, LRR and PYD domains-containing protein 3, sequence (Q96P20 whole entry, the tested form may be a part): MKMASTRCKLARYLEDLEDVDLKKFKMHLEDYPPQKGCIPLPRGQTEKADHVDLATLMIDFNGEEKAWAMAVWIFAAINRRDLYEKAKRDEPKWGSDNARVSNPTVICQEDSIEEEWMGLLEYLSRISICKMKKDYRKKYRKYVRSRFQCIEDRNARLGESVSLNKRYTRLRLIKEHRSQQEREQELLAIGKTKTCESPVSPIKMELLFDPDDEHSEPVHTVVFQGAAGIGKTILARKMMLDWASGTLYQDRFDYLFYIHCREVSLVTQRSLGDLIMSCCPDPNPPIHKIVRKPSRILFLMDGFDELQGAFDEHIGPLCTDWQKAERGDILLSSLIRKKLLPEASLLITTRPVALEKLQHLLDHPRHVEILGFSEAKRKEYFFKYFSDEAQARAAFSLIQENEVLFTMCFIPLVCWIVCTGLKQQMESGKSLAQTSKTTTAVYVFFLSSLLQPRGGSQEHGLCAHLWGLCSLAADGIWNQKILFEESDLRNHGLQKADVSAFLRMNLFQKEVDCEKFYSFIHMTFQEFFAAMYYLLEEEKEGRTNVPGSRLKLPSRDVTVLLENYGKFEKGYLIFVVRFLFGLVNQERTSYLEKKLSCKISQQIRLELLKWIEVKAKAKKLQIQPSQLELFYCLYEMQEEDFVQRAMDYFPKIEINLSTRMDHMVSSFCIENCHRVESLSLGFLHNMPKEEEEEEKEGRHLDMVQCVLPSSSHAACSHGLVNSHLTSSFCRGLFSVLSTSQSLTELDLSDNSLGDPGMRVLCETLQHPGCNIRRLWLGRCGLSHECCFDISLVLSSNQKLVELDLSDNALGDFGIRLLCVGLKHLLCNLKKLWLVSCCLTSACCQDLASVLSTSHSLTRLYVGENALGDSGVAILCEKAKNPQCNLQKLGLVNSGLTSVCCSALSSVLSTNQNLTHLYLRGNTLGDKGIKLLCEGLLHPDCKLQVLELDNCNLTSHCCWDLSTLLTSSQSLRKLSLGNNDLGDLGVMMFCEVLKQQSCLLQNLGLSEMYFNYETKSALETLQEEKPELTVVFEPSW

SMILES: CCOC(=O)Cn1nc(Cc2ccccc2Cl)oc1=O
- Activity [1]: Active
- Activity [2]: Active
- logD at 4 h [3]: 2.03
- Activity [4]: Non-Toxic
- inhibition [5]: Active
- Activity [6]: Non-Toxic
- Activity [7]: Active
- Activity [8]: Active
- IC50 [9]: 16.6 µM
- Activity [10]: Active
- Stability [11]: Stable
- Activity [12]: Active
- Stability [13]: Stable
- inhibition [14]: Active
- Activity [15]: 65 mmHg
- Activity [16]: Active
- Activity [17]: 13 mmHg
- inhibition [18]: Active
- Activity [19]: Active

— ChEMBL document CHEMBL5335784, “Discovery of a novel 1,3,4-oxadiazol-2-one-based NLRP3 inhibitor as a pharmacological agent to mitigate cardiac and metabolic complications in an experimental model of diet-induced metaflammation” (Eur J Med Chem, 2023)
